Compound activity deposited in PubChem by Broad Institute.
The list is not random: actives were taken first. Their share in the collection is about 2.1%.
FN deposition inh = fibronectin deposition inhibition; AH1F fibroblasts, Alexa488-fibronectin deposition fluorescence, overnight; inhibition, % at 12.6 µM; hit rate 0.086% among 350,000; AID 743247;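 active means mean inhibition across replicates of 30% or more, regardless of how many single replicates reach that level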;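 further: positive control wells lacked labelled fibronectin entirely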
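Measured by – fluorescence 485/525 nm · System – AH1F fibroblast monolayer, labelled fibronectin deposition · Amount – 10000 cells per well · Buffer or medium – serum-reduced DMEM (2% serum) · Doses – single dose, pinned · Also added – fluorescent fibronectin at 24 nM final · Schedule – 1 h cell attachment, overnight exposure to compound and label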
FGF22 binding = FGF22 (human) thermal shift binding | Q9HCT0 | recombinant FGF22 thermal shift, SYPRO orange fluorescence; percent of sucrose octasulfate shift, DMSO zero | activity (Tm shift, normalised), % at 9.99 µM | hit rate 1.5% among 340,000 | AID 651658;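 active means mean Tm shift, scaled 0 neutral to 100 positive control, at about 1.3% or above, every replicate too, limit read from the data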
ARNT TACC3 PPI = disrupts binding between human ARNT and TACC3. Q9Y6A5. inhibition, % at 9.99 µM. hit rate 0.66% among 390,000. AlphaScreen His-ARNT PAS-B/GST-TACC3 binding, luminescence; TACC3 fragment carries E629A point mutation;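 active means mean inhibition of replicates at least 50% and at least half of replicates each reaching 50%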;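 further: 0% = complete ARNT plus TACC3 wells and 100% = ARNT alone without TACC3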
AF4-AF9 inh = blocks AF4 peptide binding to human AF9. hit rate 0.47% among 350,000. AID 651704. AlphaScreen, biotin-AF4 peptide binding to FLAG-AF9. inhibition, % at 10 µM. P42568;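 active means every replicate reaching a set inhibition limit, whatever the replicate mean, cut at about 25% in these data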;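 further: 0% = plate neutral control median and 100% = total signal loss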
PDI turbidity = blocks human protein disulfide isomerase activity. PDI insulin aggregation turbidity, A650, 90 min. P07237. inhibition, % at 10 µM. hit rate 0.052% among 350,000. AID 588391;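 active means mean inhibition across replicates of 30% or more, whatever share of single replicates reach that level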
ERp5 block = inhibitors of human ERp5; AID 651711; Q15084; hit rate 0.05% among 350,000; ERp5 insulin aggregation, absorbance 650 nm, 90 min; inhibition, % at 9.99 µM;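 active means mean replicate inhibition above about 25%, with every replicate also reaching it, limit read from the data, passing the limit was not always enough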
Target sequence (Q15084 whole entry, looked up): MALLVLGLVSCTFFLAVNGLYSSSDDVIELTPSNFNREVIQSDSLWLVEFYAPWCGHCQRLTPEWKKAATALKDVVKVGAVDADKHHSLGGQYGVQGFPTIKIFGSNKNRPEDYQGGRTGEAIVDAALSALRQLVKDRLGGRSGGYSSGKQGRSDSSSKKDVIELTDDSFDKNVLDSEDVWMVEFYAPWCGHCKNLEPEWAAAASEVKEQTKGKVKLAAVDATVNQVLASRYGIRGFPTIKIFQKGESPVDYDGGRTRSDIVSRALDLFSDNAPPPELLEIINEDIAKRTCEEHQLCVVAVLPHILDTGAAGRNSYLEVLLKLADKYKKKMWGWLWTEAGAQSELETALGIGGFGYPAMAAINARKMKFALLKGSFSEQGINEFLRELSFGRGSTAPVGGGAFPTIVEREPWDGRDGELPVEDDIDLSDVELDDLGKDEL
* hit, by the source's call.

For CC(C)CCNC(=O)NC(=O)CSc1nnc2ccccn12 the results were ARNT TACC3 PPI -5.9 and PDI turbidity -4.5.
Screening Oc1cc2c(cc1O)[C@H]1c3ccc(O)c(O)c3OC[C@@]1(O)C2 returned FN deposition inh -3.2, FGF22 binding -0.8, ARNT TACC3 PPI -2.7, AF4-AF9 inh inconclusive, PDI turbidity 2.6 and ERp5 block -5.1.
Screening C/C(CC(=O)Nc1ccc(Cl)cc1C(F)(F)F)=N\NC(=O)c1ccccn1 returned FN deposition inh 0.1, FGF22 binding 43.3*, ARNT TACC3 PPI 4.0, AF4-AF9 inh -1.7, PDI turbidity 1.1 and ERp5 block 1.3.
Screening CNS(=O)(=O)c1ccc(NC(=S)Nc2ccc3c(c2)OCO3)cc1 returned FN deposition inh -11.9, FGF22 binding 43.5*, ARNT TACC3 PPI 6.2, AF4-AF9 inh -1.0, PDI turbidity 0.5 and ERp5 block 1.4.
Cc1ccc([N+](=O)[O-])cc1S(=O)(=O)Nc1cccc(S(=O)(=O)NC2=NCCC2)c1 was read as FN deposition inh -3.6, FGF22 binding 44.5*, ARNT TACC3 PPI 1.7, AF4-AF9 inh -7.7, PDI turbidity -3.6 and ERp5 block 2.0.
For C[C@H](CO)N1C[C@H](C)[C@H](CN(C)CC2CCCCC2)OCCCC[C@H](C)Oc2ccc(NC(=O)NC3CCCCC3)cc2C1=O the results were FN deposition inh 1.4, FGF22 binding -0.2 and ARNT TACC3 PPI 1.2.
For CN(C)C(=O)c1cccc(-c2ccc([C@H]3[C@H](CO)N4C(=O)CN(C(=O)C5CCCC5)C[C@@H]34)cc2)c1 the results were FN deposition inh -0.6, AF4-AF9 inh -1.5 and ERp5 block -2.3.
CC(=O)Nc1ccccc1OCC(=O)NC(C)c1ccccc1 (centres undefined) was read as FN deposition inh -7.6, FGF22 binding 1.0, ARNT TACC3 PPI -0.1, AF4-AF9 inh 1.1, PDI turbidity 11.4 and ERp5 block 6.0.
For O=C(O)C1C(c2ccccc2)c2ccccc2C(O)C1CO (centres undefined) the results were FN deposition inh 7.0, FGF22 binding 43.2*, AF4-AF9 inh -2.0, PDI turbidity 5.6 and ERp5 block 17.1.
For CC(C)NC(=O)N(C)C[C@H]1Oc2ccc(NC(=O)Cc3ccccc3)cc2C(=O)N([C@@H](C)CO)C[C@H]1C the results were FGF22 binding -0.1, ARNT TACC3 PPI 9.4, AF4-AF9 inh -1.9 and ERp5 block 3.1.
`COCC(=O)N1CC2(C1)[C@H](c1ccc(C3=CCCC3)cc1)[C@@H](CO)N2C(=O)COC` gave FN deposition inh 4.2, FGF22 binding -0.1, AF4-AF9 inh -1.5 and ERp5 block -5.9.
For O=c1c2c(-c3ccccc3)csc2ncn1/N=C/c1ccc(O)c([N+](=O)[O-])c1 the results were FGF22 binding 44.1*, ARNT TACC3 PPI 8.3, AF4-AF9 inh -2.8, PDI turbidity -2.8 and ERp5 block -0.1.
C[C@@H]1CN([C@@H](C)CO)C(=O)c2cccc(NC(=O)CCCCCC(=O)Nc3ccccc3N)c2O[C@H]1CN(C)CC1CCCCC1 was read as FN deposition inh -0.6, FGF22 binding -0.2, AF4-AF9 inh -1.1 and ERp5 block 2.0.
`O=C(CSc1nc2ccccc2o1)Nc1nccs1` gave FN deposition inh 10.6, FGF22 binding 2.3*, ARNT TACC3 PPI 4.3, AF4-AF9 inh -1.3, PDI turbidity -4.0 and ERp5 block -2.6.
`CCN(CC)CCOc1ccc(/C(=C(\Cl)c2ccccc2)c2ccccc2)cc1` gave FN deposition inh -3.2, FGF22 binding 0.4, ARNT TACC3 PPI 28.0, AF4-AF9 inh 31.6*, PDI turbidity 10.2 and ERp5 block 0.3.
Screening Cc1cccc(CS(=O)(=O)c2ncc(Cl)c(C(=O)Nc3c(C)cccc3C)n2)c1 returned FN deposition inh 12.4, FGF22 binding -0.3, ARNT TACC3 PPI -0.4, AF4-AF9 inh -10.1, PDI turbidity -6.4 and ERp5 block 3.4.
Screening O=C1CN(Cc2ccccc2)C[C@H]2[C@H](c3ccc(-c4ccccc4F)cc3)[C@H](CO)N12 returned AF4-AF9 inh 0.9 and ERp5 block -3.7.
